Results on nine compounds are retold here after ChEMBL document CHEMBL3785019, “Dihydropyrazole derivatives as telomerase inhibitors: Structure-based design, synthesis, SAR and anticancer evaluation in vitro and in vivo” (Eur J Med Chem, 2016).

Assay [1] can be described thus: Cytotoxicity against human L02 cells after 48 hrs by MTT assay. The class given is cell-based. The settings on record: L02, 48 h. The gist of the method:
(§1)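 Human normal gastric mucosa GES-1 and liver L-02 cells; MTT assay; IC50 expressed in mM as mean of triplicate experiments.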
In general terms: Tetrazolium dyes change colour on reduction, which living cells bring about.

A further assay has as its system Bcap37. Kind of assay: Cytotoxicity against human Bcap37 cells after 48 hrs by MTT assay. The class given is functional, cell-based. Summed up: (§2)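 Tumor cells in log phase in RPMI 1640 + 10% FBS, seeded at 3×10^4 cells mL-1 and incubated 24 h (37 °C, 5% CO2). Test samples added at pre-set concentrations (6 wells each), doxorubicin as reference; 48 h exposure. MTT (2.5 mg·mL-1 in PBS) added for 4 h, formazan dissolved in DMSO, A570 read.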

Assay [2] can be described thus: Cytotoxicity against human GES-1 cells after 48 hrs by MTT assay. The class given is cell-based. The settings on record: GES1, 48 h. Summed up:
as §1

The target in assay [3] is T1, Telomerase reverse transcriptase (Homo sapiens, UniProt O14746). In words: Inhibition of telomerase in human MGC-803 cells after 24 hrs by TRAP-PCR-ELISA assay. The class given is cell-based. Summed up: (§3)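 Cells lysed in RIPA on ice for 30 min; extract incubated with TRAP mix at 25 °C for 30 min, then 35 PCR cycles. Products hybridized to DIG probe, captured on streptavidin, detected with peroxidase anti-DIG at 490 nm; mean±SD.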
T1 sequence (O14746 whole entry): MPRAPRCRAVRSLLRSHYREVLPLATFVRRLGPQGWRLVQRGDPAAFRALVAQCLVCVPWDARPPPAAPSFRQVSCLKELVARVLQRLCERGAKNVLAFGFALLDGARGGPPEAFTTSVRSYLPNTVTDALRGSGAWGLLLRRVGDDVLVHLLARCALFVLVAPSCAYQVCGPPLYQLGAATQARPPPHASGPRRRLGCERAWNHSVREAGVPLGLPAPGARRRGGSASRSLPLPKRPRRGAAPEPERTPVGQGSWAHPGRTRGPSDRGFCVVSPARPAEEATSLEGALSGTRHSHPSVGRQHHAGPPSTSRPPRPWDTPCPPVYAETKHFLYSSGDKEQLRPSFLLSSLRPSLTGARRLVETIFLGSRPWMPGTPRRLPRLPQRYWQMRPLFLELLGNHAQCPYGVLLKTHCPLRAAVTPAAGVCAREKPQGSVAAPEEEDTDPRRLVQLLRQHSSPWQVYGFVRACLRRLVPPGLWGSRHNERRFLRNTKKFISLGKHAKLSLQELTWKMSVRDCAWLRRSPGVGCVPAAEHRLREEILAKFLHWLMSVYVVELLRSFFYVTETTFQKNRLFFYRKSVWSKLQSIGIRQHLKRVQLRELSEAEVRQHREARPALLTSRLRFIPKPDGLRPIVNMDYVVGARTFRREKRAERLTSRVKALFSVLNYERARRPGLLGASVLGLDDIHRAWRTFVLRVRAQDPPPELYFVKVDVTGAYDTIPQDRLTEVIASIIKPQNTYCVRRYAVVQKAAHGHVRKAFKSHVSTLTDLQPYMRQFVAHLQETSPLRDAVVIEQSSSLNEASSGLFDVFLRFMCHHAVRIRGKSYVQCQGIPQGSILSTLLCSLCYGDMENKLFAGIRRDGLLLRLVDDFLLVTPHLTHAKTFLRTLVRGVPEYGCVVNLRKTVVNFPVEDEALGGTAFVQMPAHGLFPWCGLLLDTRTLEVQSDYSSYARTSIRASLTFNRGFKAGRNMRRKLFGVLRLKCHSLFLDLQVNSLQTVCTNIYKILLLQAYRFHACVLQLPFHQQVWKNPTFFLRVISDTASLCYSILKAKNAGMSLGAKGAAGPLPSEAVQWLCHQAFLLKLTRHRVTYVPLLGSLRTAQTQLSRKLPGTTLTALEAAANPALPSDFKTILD
In general terms: An ELISA detects its analyte on a solid surface through an enzyme-linked reagent.

Assay [4] can be described thus: Cytotoxicity against human MGC803 cells after 48 hrs by MTT assay. The class given is functional, cell-based, MGC-803. The gist of the method:
as §2

Assay [5] can be described thus: Cytotoxicity against human PC3 cells after 48 hrs by MTT assay. It is filed as functional, cell-based, PC-3. The gist of the method: as §2
The subject of a further assay is HepG2. In words: Cytotoxicity against human HepG2 cells after 48 hrs by MTT assay. It is filed as functional, cell-based. The gist of the method: as §2
The target in assay [6] is T1, Telomerase reverse transcriptase. In words: Inhibition of telomerase in human MGC-803 cells upto 60 uM after 24 hrs by TRAP-PCR-ELISA assay. The class given is cell-based. Summed up:
as §3

Where [7] appears, read: Homo sapiens, Bcap37, 48 h, read-out: IC50.
The mark [8] stands for this setting: Homo sapiens, MGC-803, 48 h, read-out: IC50.
Where [9] appears, read: Homo sapiens, PC-3, 48 h, read-out: IC50.
The mark [10] stands for this setting: Homo sapiens, HepG2, 48 h, read-out: IC50.

Structures are written as SMILES. Active and inactive are the calls of the source. The rule behind the calls is not given here.

As a reminder, the IC50 is the concentration at which inhibition is half-maximal.

As to `O=C(CCl)N1N=C(c2cc3ccccc3oc2=O)CC1c1ccccc1` (stereo unspecified), the IC50 stood at 1280 µM in assay [1]; 26.7 µM in the assay with Bcap37 (setting [7]); 2110 µM in assay [2]; 2.27 µM in assay [3]; 2.02 µM in assay [4] (setting [8]); 2.98 µM in assay [5] (setting [9]). Besides, in the assay with HepG2 (setting [10]), the IC50 stood at 2.98 µM.
As for `CC(=O)Oc1ccccc1C1CC(C)=NN1C(=O)CCl` (stereo unspecified), the IC50 in assay [1] was determined as 2530 µM; in the assay on Bcap37 (setting [7]) it was 6.81 µM; in assay [2], 1840 µM; in assay [3] it was 1.27 µM; in assay [4] (setting [8]) it was 3.01 µM; in assay [5] (setting [9]), 3.58 µM. Moreover, the IC50 in the assay with HepG2 (setting [10]) is 2.52 µM.
As for `CC1=NN(S(=O)(=O)c2ccc(C)cc2)C(c2cc(Br)cc(Br)c2O)C1` (stereo unspecified), the IC50 entry is “Not Active” with Bcap37 (bcap37), “Not Active” in assay [4] (mgc-803), 51.2 µM in assay [5] (setting [9]) and “Not Active” in the assay with HepG2 (hepg2). Moreover, the inhibition result in assay [6] is “inactive”.
Consider `CC(=O)Oc1ccccc1C1CC(C)=NN1C(=O)CN1CCC(O)CC1` (stereo unspecified), for which the IC50 in assay [1] is 2230 µM; with Bcap37 (setting [7]), 9.8 µM; in assay [2], 2510 µM; in assay [3], 5.69 µM; in assay [4] (setting [8]) it was 3.51 µM; in assay [5] (setting [9]), 25.6 µM. Also, in the assay on HepG2 (setting [10]), the concentration for half-maximal inhibition (IC50) worked out at 12.3 µM.
`CCN(CC)CC(=O)N1N=C(C)CC1c1ccccc1OC(C)=O` (stereo unspecified): the half-maximal inhibitory concentration (IC50) is 44.2 µM in the assay on Bcap37 (setting [7]), 29.5 µM in assay [4] (setting [8]), 51.2 µM in assay [5] (setting [9]) and 33.2 µM in the assay with HepG2 (setting [10]). Also, the inhibition entry in assay [6] is “inactive”.
For `O=C(CN1CCC(O)CC1)N1N=C(c2cc3ccccc3oc2=O)CC1c1ccccc1` (stereo unspecified), the IC50 result (in the assay on Bcap37 (bcap37); in assay [4] (mgc-803); in assay [5] (pc-3); with HepG2 (hepg2)) was “Not Active” in each case. The inhibition result in assay [6] was “inactive”.
Take `CC(C)CNCC(=O)N1N=C(c2cc3ccccc3oc2=O)CC1c1ccccc1` (stereo unspecified): the IC50 in the assay with Bcap37 (setting [7]) turned out to be 6.3 µM; in assay [3], 3.17 µM; in assay [4] (setting [8]), 29.7 µM; in assay [5] (setting [9]), 1.92 µM; with HepG2 (setting [10]) it was 9.97 µM.
On the same counts, the results for `CC1=NN(C(=O)CCl)C(c2cc(Br)cc(Br)c2O)C1` (stereo unspecified) are 51.1 µM, 3.68 µM, 4.91 µM, 5.82 µM and 3.35 µM.
Taken in the same sequence, the figures for `COc1ccccc1C1CC(C)=NN1C(=O)CN(C(C)C)C(C)C` (stereo unspecified) were 34.2 µM, 14.2 µM, 21.5 µM, 5.2 µM and 8.4 µM.
